The results in this text go back to ChEMBL document CHEMBL1122954, “Synthesis and antiallergic activity of some quinolinones and imidazoquinolinones” (1985).

What all share (assay type): functional
Experiment [1] relates to Rattus norvegicus. Nature of the experiment: Antiallergic activity by rat passive cutaneous anaphylaxis (PCA) assay when administered perorally at dose 100 mg/kg. The following applies: route oral.
For experiment [2], the system named is Rattus norvegicus. Nature of the experiment: Antiallergic activity determined by rat passive cutaneous anaphylaxis (PCA) assay when administered intraperitoneally at dose 60 mg/kg. The following applies: route intraperitoneal.
Experiment [3] has as its system Rattus norvegicus. The experiment is described as follows: Percentage normal weight gain when dosed at 200 mg/kg on day one of the 2-week study in rat. The procedure, abridged:
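Male Sprague-Dawley rats, fasted 16 h, given a single oral dose in 0.1% Methocel; controls got vehicle. Groups of 8–10, weighed daily at about the same time over 2 weeks. Gain over the first 4 days compared with expected gain from standard growth charts for age and strain. Mean % of normal weight gain ± standard error.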

Regarding `CCOC(=O)c1cnc2c([N+](=O)[O-])cccc2c1O`, the Activity in the experiment with Rattus norvegicus [1] was -2; with Rattus norvegicus [2], 13. Further, in the experiment on Rattus norvegicus [3], the Normal weight gain came out at 106%.

Take `COC(=O)c1cc(=O)c2cccc3ncn1c32`: the Activity in the experiment with Rattus norvegicus [1] amounted to 1; in the experiment with Rattus norvegicus [2] it was 16. Moreover, in the experiment on Rattus norvegicus [3], the Normal weight gain came out at 68%.

For `CCOC(=O)c1cn2c(C)nc3cccc(c1=O)c32`, the Activity in the experiment on Rattus norvegicus [1] is recorded as 83; in the experiment with Rattus norvegicus [2] it was 95. Also, the Normal weight gain in the experiment on Rattus norvegicus [3] was -49%.

As for `CCOC(=O)c1cn2cnc3cccc(c1=O)c32`, the Activity worked out at 70 in the experiment with Rattus norvegicus [1] and 100 in the experiment with Rattus norvegicus [2]. In addition, the Normal weight gain in the experiment on Rattus norvegicus [3] is -6%.

`O=CNc1cccc2c(O)c(C(=O)O)cnc12`: the Activity was determined as 0 in the experiment with Rattus norvegicus [1] and 62 in the experiment on Rattus norvegicus [2].

Take `CCOC(=O)c1cnc2c(NC=O)cccc2c1O`: the figures for the Activity with Rattus norvegicus [1] and with Rattus norvegicus [2] were 76 and 67, respectively. Besides, the Normal weight gain with Rattus norvegicus [3] was -26%.

On to `CCOC(=O)c1cnc2c(N)cccc2c1O`, for which the Activity in the experiment with Rattus norvegicus [2] was 19. Further, in the experiment with Rattus norvegicus [3], the Normal weight gain is 86%.

On to `COC(=O)c1cc(O)c2cccc(N)c2n1`, for which the results for the Activity in the experiment with Rattus norvegicus [1] and in the experiment with Rattus norvegicus [2] were 3 and 10, respectively. Further, the Normal weight gain in the experiment with Rattus norvegicus [3] amounted to 100%.

Take `O=CNc1cccc2c(O)cc(C(=O)O)nc12`: the Activity is recorded as 16 in the experiment with Rattus norvegicus [1] and 91 with Rattus norvegicus [2].

In the case of `COC(=O)c1cc(O)c2cccc([N+](=O)[O-])c2n1`, the results for the Activity with Rattus norvegicus [1] and in the experiment with Rattus norvegicus [2] were 8 and 66, respectively. Further, the Normal weight gain with Rattus norvegicus [3] is 104%.

Consider `CCOC(=O)c1cnc2c(N)cc(C)cc2c1O`, for which the Activity with Rattus norvegicus [2] is recorded as -2.

`CCOC(=O)c1cn2cnc3cc(C)cc(c1=O)c32`: the Activity worked out at 70 in the experiment with Rattus norvegicus [1] and 3 with Rattus norvegicus [2].

Take `CCO/C(C)=N/c1cccc2c(O)cc(C(=O)OC)nc12`: the Activity in the experiment on Rattus norvegicus [2] was 24.

Take `O=C([O-])c1cc(=O)c2c(OCC(O)COc3cccc4oc(C(=O)[O-])cc(=O)c34)cccc2o1.[Na+].[Na+]` [CROMOLYN SODIUM]: the Activity was 2 in the experiment on Rattus norvegicus [1] and 100 in the experiment with Rattus norvegicus [2].
